Drawing on ChEMBL document CHEMBL1124717, “Structural requirements for agonist actions at the benzodiazepine receptor: studies with analogues of 6-(benzyloxy)-4-(methoxymethyl)-beta-carboline-3-carboxylic acid ethyl ester” (J Med Chem, 1990), this text covers IC50, EC50 and logP for nine compounds.

Series [1] has as its target GABA-A receptor; anion channel. In words: In vitro inhibition of [3H]flunitrazepam binding to GABA-A Benzodiazepine receptor of rat cerebral cortex membranes. The series is classed as cell membranes, Membrane. The gist of the method:
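Washed rat cerebral cortex membranes (adult male Sprague-Dawley, 175–250 g) in 50 mM Tris-HCl pH 7.4, three wash spins at 20000g. Incubated with [3H]flunitrazepam (final 0.9–1.1 nM) and six to eight inhibitor concentrations for 120 min at 4 °C, then filtered. Nonspecific binding defined with Ro 15-1788 (10 μM). IC50 from sigmoid fit; mean of at least two determinations.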

Series [2] relates to Mus musculus. In words: In vivo anticonvulsant activity was determined in male NIH/Swiss mice after intraperitoneal administration; Antagonist. The series is classed as functional, organism-based. The gist of the method: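 Male NIH/Swiss mice (20–25 g) dosed ip with drug in 20% diluted Emulphor/80% saline, or vehicle. Antagonism run in groups of 10: test agent at various doses, diazepam (2.5 mg/kg) 15 min later, then PTZ challenge (80 mg/kg) after another 15 min. Seizures scored over 15 min. EC50 read graphically from percent convulsions versus log dose.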

Series [3] can be described thus: Partition coefficient (logP). The conditions noted are these: octanol/water. The class given is physicochemical.

For orientation: IC50 means the concentration that gives 50% inhibition. Lower therefore signals inhibition by little substance. As to `CCOC(=O)c1cc2c3cc(OCc4ccccc4)ccc3nc-2c[nH]1`, in series [1], the concentration for half-maximal inhibition (IC50) worked out at 8.9 nM.

In series [1], `CCOC(=O)c1ncc2c(c1CC)c1cc(OCc3ccccc3)ccc1n2C` showed an IC50 above 5000 nM.

As for `CCOC(=O)c1[nH]cc2nc3ccc(OC)cc3c-2c1COC`, in series [2], the EC50 is 1.25 mg/kg. In series [1], the IC50 was found to be 0.5 nM.

As for `CCOC(=O)c1ncc2c(c1COC)c1cc(OCc3ccccc3)ccc1n2C`, the IC50 in series [1] was determined as 945 nM.

Turning to `CCOC(=O)c1ncc2[nH]c3ccccc3c2c1COC`, the EC50 in series [2] is 15 mg/kg. In addition, the IC50 in series [1] worked out at 2.3 nM.

With `CCOC(=O)c1[nH]cc2nc3ccc(OCc4ccccc4)cc3c-2c1CC`, in series [1], the IC50 is 22 nM.

The term logP denotes the decadic logarithm of the partition coefficient of the neutral form, usually between octanol and water. A higher logP goes with higher lipophilicity. In series [3], `CCOC(=O)c1[nH]cc2nc3ccc(O)cc3c-2c1COC` displayed a lipophilicity (logP) of 1.44. The same compound gave a half-inhibitory concentration (IC50) in series [1] of 0.9 nM.

Consider `CCOC(=O)c1ncc2[nH]c3ccc(OCc4ccccc4)cc3c2c1COC`, for which, in series [3], the logP stood at 3.97. This compound also registered an IC50 in series [1] of 1 nM.

`CCOC(=O)c1cc2c3cc(OCc4ccccc4)ccc3n(C)c2cn1` displayed an IC50 in series [1] above 5000 nM.
